Reference: ChEMBL document CHEMBL1938334, “Quinoline tricyclic derivatives. Design, synthesis and evaluation of the antiviral activity of three new classes of RNA-dependent RNA polymerase inhibitors” (Bioorg Med Chem, 2011)

How the values were obtained:
[1] = Cytotoxicity against human CRL7065 cells after 96 hrs by MTT assay; assay type: cell-based, CRL-7065
In short: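 Foreskin fibroblasts seeded at 1×10^5 cells/mL in specific medium with 10% FCS and antibiotics; serial compound dilutions, 37 °C, 5% CO2, 96 h, under conditions allowing untreated controls at least three rounds of multiplication. MTT read-out; concentration reducing proliferation by 50% by linear regression versus untreated controls; three independent determinations.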

[2] = system: DU-145; assay: Cytotoxicity against human DU145 cells after 96 hrs by MTT assay; assay type: functional; settings: DU-145, 96 h
In short: (§1)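 Cells were seeded at 1×10^5 cells/mL: leukaemia/lymphoma lines in RPMI-1640, solid tumour and fibroblast lines in specific media, all with 10% FCS. Serial compound dilutions were applied for 96 h at 37 °C, 5% CO2, under conditions allowing controls at least three rounds of multiplication. Viability was read by MTT. CC50 by linear regression. Mean of three determinations.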

[3] = Cytotoxicity against BHK21 cells after 48 to 96 hrs by MTT assay; assay type: cell-based, Mesocricetus auratus, BHK-21; settings: hamster
In short: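 MDBK seeded at 6×10^5 and BHK at 1×10^6 cells/mL in MEM-Earle's with L-glutamine, 1 mM pyruvate, kanamycin, plus 10% horse serum (MDBK) or 10% FBS (BHK). Cells were grown at 37 °C, 5% CO2 with serial compound dilutions (DMSO stocks diluted in medium). Viability by MTT after 48–96 h. CC50 was taken by linear regression versus untreated controls; three independent determinations.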

[4] = Antiviral activity against Vaccinia virus Lister Elstree infected in african green monkey Vero 76 cells assessed as reduction of virus-induced plaque formation after 3 days using crystal violet staining; assay type: functional, cell-based; settings: 72 h
[5] = Cytotoxicity against african green monkey Vero 76 cells after 48 to 96 hrs by crystal violet staining; assay type: cell-based; settings: chlorocebus sabaeus
In short: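 Vero-76 cells were seeded at 4×10^5 cells/mL in D-MEM with L-glutamine, kanamycin and 10% FBS, then exposed to serial compound dilutions at 37 °C, 5% CO2 for 48–96 h. Viability was read by crystal violet staining. 50% cytotoxic concentration by linear regression relative to untreated controls; mean of three independent determinations.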

[6] = system: MCF7; assay: Cytotoxicity against human MCF7 cells after 96 hrs by MTT assay; assay type: functional; settings: MCF7, 96 h; in short: as §1
[7] = system: CCRF-CEM; assay: Cytotoxicity against human CCRF-CEM cells after 96 hrs by MTT assay; assay type: functional; in short: as §1
[8] = system: Hepatitis C virus; assay: Antiviral activity against HCV1b infected in human GS4.1 cells assessed as inhibition of virus-induced cytopathogenicity by measuring viral NS4A protein level after 72 hrs by ELISA; assay type: functional, organism-based, Hepacivirus hominis; settings: genotype 1b
In short: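 GS4.1 cells are Huh-7 cells carrying a genotype 1b subgenomic replicon, kept in 0.5 mg/mL G418. They were seeded at 7.5×10^3 cells/well with two-fold serial dilutions of compound (top 75 μM) and incubated 72 h at 37 °C. Huh-7 cells without the replicon served as negative control. NS4A was measured by cell ELISA with anti-NS4A mAb A-236, peroxidase and o-phenylenediamine, A492. EC50 came from four-parameter sigmoidal fit.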

[9] = system: HepG2; assay: Cytotoxicity against human HepG2 cells after 96 hrs by MTT assay; assay type: functional; settings: HepG2, 96 h; in short: as §1
[10] = Selectivity index, ratio of EC50 for Bovine viral diarrhea virus 1-NADL to CC50 for MDBK cells
In short: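 CC50 was measured in mock-infected MDBK cells seeded at 6×10^5 cells/mL in MEM-E with 10% horse serum and treated with serial compound dilutions for 48–96 h; viability by MTT. EC50 came from BVDV NADL CPE protection in MDBK cells at m.o.i. 0.01, 3–4 days, MTT. Both were obtained by linear regression.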

[11] = system: Human immunodeficiency virus 1; assay: Antiviral activity against HIV1 3B infected in human MT4 cells assessed as inhibition of virus-induced cytopathogenicity after 4 days by MTT assay; assay type: functional, organism-based; settings: Human immunodeficiency virus 1, 3B, MT4, 96 h
In short: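 MT-4 cells (1×10^4 per well) were infected with HIV-1 IIIB at 100 CCID50, m.o.i. 0.01, together with serial compound dilutions. Viability was read by MTT after 4 days at 37 °C. EC50 was taken by linear regression versus untreated controls. Mean of three determinations.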

[12] = Antiviral activity against Bovine viral diarrhea virus 1-NADL infected in MDBK cells assessed as inhibition of virus-induced cytopathogenicity after 3 to 4 days by MTT assay; assay type: functional, cell-based; settings: Bovine viral diarrhea virus isolates and strains
In short: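 Host cells were seeded in 96-well plates at 3×10^4 cells/well (MDBK) or 5×10^4 cells/well (BHK-21) and grown to confluent monolayers overnight. They were infected at m.o.i. 0.01 in maintenance MEM with 0.5% inactivated FBS. Serial compound dilutions were added after 1 h. Viability was read by MTT after 3–4 days at 37 °C. EC50 was taken by linear regression against untreated controls. Mean of three determinations.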

[13] = Cytotoxicity against human MRC5 cells after 96 hrs by MTT assay; assay type: cell-based; in short: as §1
[14] = Selectivity index, […] for human GS4.1 cells
In short: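 Both values come from GS4.1 replicon cells treated 72 h with two-fold serial dilutions (top 75 μM). EC50 was from NS4A ELISA with a four-parameter sigmoidal fit. CC50 was from a tetrazolium-based Aqueous One cell proliferation readout.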

[15] = system: SK-MEL-28; assay: Cytotoxicity against human SK-MEL-28 cells after 96 hrs by MTT assay; assay type: functional; settings: SK-MEL-28, 96 h; in short: as §1
[16] = Inhibition of HCV1b BK 6xHis-tagged recombinant NS5B Cdelta 21 RNA dependent RNA polymerase expressed in Escherichia coli (DE3) using GTP as substrate preincubated for 30 mins before substrate addition measured after 120 mins by fluorescence assay; design: species or system Hepatitis C virus (isolate BK)
In short: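 His-tagged NS5B (BVDV C-terminal Δ24; HCV1b Δ21) from E. coli Rosetta 2(DE3)pLysS, Ni-NTA purified, 500–600 ng per 20 μL. The template was poly(rC) 10 μg/mL and the primer oligo(rG)12 0.1 μg/mL, with GTP 80 μM. Buffer: 20 mM Tris pH 7.0, 0.5 mM MnCl2 or 5 mM MgCl2, 5% DMSO. Enzyme/drug 30 min at RT, then GTP added; 120 min at 37 °C (BVDV) or 25 °C (HCV). Read-out was dsRNA dye fluorescence (ex 480/em 520). IC50 from dose–response fits.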

[17] = system: Coxsackievirus B5; assay: Antiviral activity against Human coxsackievirus B5 Ohio-1 infected in african green monkey Vero 76 cells assessed as reduction of virus-induced plaque formation after 3 days using crystal violet staining; assay type: functional, organism-based; settings: Enterovirus B, Ohio-1, Vero, 72 h
[18] = system: WIL2-NS; assay: Cytotoxicity against human WIL2-NS cells after 96 hrs by MTT assay; assay type: functional; in short: as §1
[19] = system: Poliovirus 1; assay: Antiviral activity against Human poliovirus 1 strain Sabin Chat infected in african green monkey Vero 76 cells assessed as virus-induced reduction of plaque formation after 2 days using crystal violet staining; assay type: functional, cell-based; settings: Enterovirus C, 48 h
[20] = system: Human alphaherpesvirus 1; assay: Antiviral activity against Human herpesvirus 1 strain KOS infected in african green monkey Vero 76 cells assessed as reduction of virus-induced plaque formation after 3 days using crystal violet staining; assay type: functional, organism-based; settings: Human alphaherpesvirus 1, KOS, 72 h

Work on `O=[N+]([O-])c1ccc(-c2nc3cc4cccnc4c(Cl)c3[nH]2)cc1` yielded a CC50 at 96 h [1] of over 100 µM, a CC50 [2] of over 100 µM and a CC50 [3] of over 100 µM. The EC50 [4] was over 100 µM, the CC50 [5] was over 100 µM and the CC50 [6] was over 100 µM. For the same compound, the CC50 [7] was 49 µM, the EC50 [8] was 3.1 µM and the CC50 [9] was 10.3 µM. The “Selectivity Index” value [10] was over 100, the EC50 [11] was over 100 µM and the EC50 [12] was 1200 nM. The CC50 at 96 h [13] was over 100 µM, the “Selectivity Index” value [14] was 4 and the CC50 [15] was over 100 µM. The IC50 [16] was 8 µM, the EC50 [17] was over 100 µM and the CC50 [18] was over 100 µM. For the same compound, the EC50 [19] was over 100 µM and the EC50 [20] was 44 µM.
